The source of these data is ChEMBL document CHEMBL5715941, “AZD1152, a selective inhibitor of Aurora B kinase, inhibits human tumor xenograft growth by inducing apoptosis” (Clin Cancer Res, 2007).

Series [1] deals with HL-60. In words: Antitumor activity against human HL-60 cells xenografted in immunodeficient athymic mouse assessed as inhibition of tumor growth at 75 mg/kg, ip administered twice daily for 13 days relative to control. Format: functional, organism-based. The note with it: time 13.0 day.
Series [2] can be described thus: Toxicity in athymic nude rat xenografted with human SW620 cells assessed as maximal body weight loss at 25 mg/kg/day, iv for 24 h following 4 days. Format: organism-based, SW-620. The note with it: in vivo, 96 h, time 4 day. The method in brief:
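Male nude rats bearing SW620 xenografts received vehicle or AZD1152 at 25 mg/kg/d i.v. once daily for 4 consecutive days. Body weight was tracked, with maximal loss taken relative to vehicle-treated animals.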
Background: A xenograft is tissue or cells of one species grown in another, often human tumour cells in immunodeficient mice.

The test system of series [3] is HL-60. In words: Antitumor activity against human HL-60 cells xenografted in immunodeficient athymic mouse assessed as inhibition of tumor growth at 45 mg/kg, iv administered twice daily for 5 days relative to control. Format: functional. As to conditions: HL-60, 120 h, time 5 day.

For orientation: inhibition means the drop in the measured response relative to a control, in per cent. By inhibition in vivo is commonly meant the drop in the measured response relative to a control, in per cent.

Take `Cc1cc(Nc2cc(N3CCN(C)CC3)nc(Sc3ccc(NC(=O)C4CC4)cc3)n2)n[nH]1`: in the series on HL-60 [1], the inhibition came to 98%. As to `CCN(CCCOc1ccc2c(Nc3cc(CC(=O)Nc4cccc(F)c4)n[nH]3)ncnc2c1)CCOP(=O)(O)O` [BARASERTIB], the Activity in series [2] was found to be 5%. For `CCc1cccc(CC)c1NC(=O)N1Cc2[nH]nc(NC(=O)c3ccc(N4CCN(C)CC4)cc3)c2C1` [PHA-680632], the inhibition in vivo at 45 mg/kg with HL-60 [3] amounted to 85%.
